# Rows were chosen to be rich in hits. Some 2.6% of all compounds tested hit in one or more screens of this group.
# RAD52 inh = RAD52 DNA annealing inhibitors, primary screen, biochemical, FRET, single point, set 2 | AID 651710, 2012 | 360,000 compounds, 0.46% hits | recombinant RAD52 DNA annealing, FRET fluorescence | inhibition, % at 18.7 µM;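 active = every replicate showing at least 50% inhibition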
# GSIS activator = GLuc luminescence reporter in INS-1E cells, primary screen for activators of glucose-dependent secretion of insulin; AID 743287, 2014; INS-1E GLuc reporter insulin secretion, 2-3 h; 370,000 compounds, 0.61% hits; activation, % at 16.6 µM;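 active = lowest replicate activation of at least 40%, so every replicate reaches that level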;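 note: 0% = median of neutral control wells and 100% = median of IBMX positive control wells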
# E-selectin induc = E-selectin induction in HUVECs, primary screen, imaging, HUVEC, immunofluorescence imaging, single point; normalized: neutral wells 0, TNF-alpha wells 100; activation, % at 7.58 µM; 260,000 compounds, 0.37% hits; AID 686992, 2013;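 active = mean E-selectin-positive cell signal at least 10% of the positive control, reached in at least 60% of replicates, without over 20% cell loss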
#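 Read-out: % PE-positive cells | Test system: HUVEC | Doses: One compound dose added by pin transfer | Buffer or medium: EGM-2 over gelatin coat | Signal: Immunofluorescence imaging | Benchmarks: TNF-alpha, DMSO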
# RAD54 inh = inhibitors of human RAD54 branch migration, primary screen, biochemical, fluorescence, single point. AID 602329, 2012. inhibition, % at 10.4 µM. RAD54 Holliday junction branch migration, FAM/BHQ fluorescence. 360,000 compounds, 0.14% hits;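 active = mean normalized replicate activity at least 40 and at least half of replicates scoring 40 or more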;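 note: 0% = median of neutral control wells and 100% = median of positive control wells; inhibitors cause a drop in the FAM fluorescence signal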
# MLL AF4-AF9 inh = inhibitors of AF4 peptide binding to AF9, primary screen, biochemical, AlphaScreen, biotin-AF4 peptide, FLAG-AF9, single point; inhibition, % at 10 µM; AID 651704, 2012; 350,000 compounds, 0.47% hits; Protein AF-9 (Homo sapiens), P42568;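 active = every replicate reaching a set inhibition limit, whatever the replicate mean, cut at about 25% in these data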;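 note: 0% = plate neutral control median and 100% = total signal loss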
# Target sequence (P42568 whole entry, looked up): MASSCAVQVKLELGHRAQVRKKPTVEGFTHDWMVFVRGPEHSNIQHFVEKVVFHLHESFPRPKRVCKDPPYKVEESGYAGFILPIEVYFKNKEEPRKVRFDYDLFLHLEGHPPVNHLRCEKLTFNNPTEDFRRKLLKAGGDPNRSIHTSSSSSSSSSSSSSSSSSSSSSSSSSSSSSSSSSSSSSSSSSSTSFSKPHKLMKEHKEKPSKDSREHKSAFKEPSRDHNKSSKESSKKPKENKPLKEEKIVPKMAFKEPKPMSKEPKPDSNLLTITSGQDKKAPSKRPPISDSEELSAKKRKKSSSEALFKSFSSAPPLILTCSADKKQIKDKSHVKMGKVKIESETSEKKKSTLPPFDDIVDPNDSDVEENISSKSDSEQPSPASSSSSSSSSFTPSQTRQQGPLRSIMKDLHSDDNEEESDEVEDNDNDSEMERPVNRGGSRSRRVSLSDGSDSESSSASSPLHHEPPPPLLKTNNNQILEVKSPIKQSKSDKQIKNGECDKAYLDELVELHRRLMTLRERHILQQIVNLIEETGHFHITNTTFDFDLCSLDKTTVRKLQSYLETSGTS
# rRNA inh HTS = reduced GFP signal of wild-type E. coli, primary screen, bacterial rRNA inhibitor project, GFP/RFP fluorescence, OD600, single point. E. coli WT GFP vs humanized-ribosome RFP mutants, 24 h; active compounds read low; DMSO median 0, no signal -100. 350,000 compounds, 1.6% hits. GFP signal change (wild-type ribosome), % (test concentration not listed). AID 720706, 2013;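 active = significant combined selectivity score with lowered wild-type GFP, culture density cut under 30%, mutant RFP and density less affected; inactive = any of these conditions unmet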
# Active calls of the source: *; / = no result shown; ! = not confirmed by another sample.
SMILES,RAD52 inh,GSIS activator,E-selectin induc,RAD54 inh,MLL AF4-AF9 inh,rRNA inh HTS
Cc1cccc(NC(=O)c2cc(-c3ccc(C)c(C)c3O)n[nH]2)c1,-21,-5,1,-2,-1,-17*
CO[C@@H]1CN(C)C(=O)c2ccc(NC(=O)C3CC3)cc2OC[C@@H](C)N(Cc2cccc(F)c2)C[C@@H]1C,/,-4,0,-7,/,-7
COc1ccc(C2(C(=O)Nc3nncs3)CCCC2)cc1,/,-6,/,11,/,/
CC(=O)N[C@@H]1C[C@@H]2O[C@@H](CO)CC[C@@H]2O[C@@H]1CCc1ccc(-c2ccc(F)cc2)cc1,-2,/,/,/,-2,/
O=C(C[C@H]1CC[C@H]2[C@@H](COC[C@H](O)CN2Cc2cccc(F)c2)O1)NCC1CCCCC1,10,-19,0,7,1,-7
C[C@@H]1CCCCO[C@H](CN(C)Cc2ccc(C(F)(F)F)cc2)[C@@H](C)CN([C@@H](C)CO)C(=O)c2cc(N(C)C)ccc2O1,2,0,0,0,6,0
CCc1ccc2c(c1)C(c1ccc(N3CCOCC3)cc1)=NNC(c1ccncc1)=N2,-107,-4,/,/,16,-18*
COc1ccc2c(c1)oc(=O)c1cc(OC)ccc12,-4,16,/,-2,-4,-2
Cc1ccc(/C=C(\CCC(=O)O)c2nc3ccccc3s2)cc1[N+](=O)[O-],-12,35,/,-2,7,-29*
O=C(Cc1ccccn1)N1CC2(C1)[C@@H](c1ccccc1)[C@@H](CO)N2C(=O)c1cccnc1,-220,5,0,/,-2,2
O=C(CCCCCN1C(=O)[C@@H]2Cc3ccccc3CN2C1=O)Nc1cccc(F)c1,-7,-16,4,1,-8,-35*
COC(=O)C[C@H]1CC[C@@H]2[C@H](COc3ccc(NC(=O)c4ccc(F)c(F)c4)cc3C(=O)N2C)O1,-4,-13,0,-3,-46,0
C[C@H]1CN([C@@H](C)CO)C(=O)CCCn2cc(nn2)CO[C@H]1CN(C)C(=O)Nc1ccc(N2CCN(C)CC2)cc1,24,23,0,0,6,1
C/C=C/c1cnc2c(c1)C(=O)N([C@@H](C)CO)C[C@@H](C)[C@H](CN(C)C(=O)c1ccc3c(c1)OCO3)O2,11,1,0,-2,-2,2
CO[C@H]1CN(C)C(=O)c2ccc(NS(=O)(=O)c3ccccc3Cl)cc2OC[C@@H](C)NC[C@H]1C,/,1,0,/,-1,2
Cc1ccc(NC(=S)NC(=O)c2ccc(F)cc2)cc1S(=O)(=O)Nc1ccccc1Cl,-38,7,/,/,-1,-26*
COCCNc1c2c(nc3ccccc13)CCC2,-15,22,/,6,3,20
CC1=Nc2cc(C(=O)NCC3CCCO3)ccc2Sc2ccc(Br)cc21 (stereo unspecified),-18,/,2,-6,5,-22*
Cc1ccsc1/C=N/n1c(-c2ccncc2)n[nH]c1=S,/,48*,/,9,/,/
CCc1nc(N2[C@H](CO)[C@H](c3ccccc3-c3ccc(F)cc3)[C@@H]2C#N)sc1C,60*,-7,0,/,2,-7
CC(C)(C)c1cc(CCC(=O)NCc2cccnc2)cc(C(C)(C)C)c1O,-9,-34,0,2,2,-10
Cc1noc(NS(=O)(=O)c2ccc(NC(=O)c3ccc(OC(C)C)cc3)cc2)c1C,-1,-9,/,/,-2,-31*
Cc1ccc(NC(=O)c2ccccc2-c2ccccc2C(=O)O)cc1C,-8,45*,/,/,-2,-12
COc1ccc(C(C)=O)cc1Cn1cnc2c(cnn2C)c1=O,-15,50*,/,-5,1,8
CCC(=O)N[C@@H]1CC[C@@H](CC(=O)NCc2ccccc2OC)O[C@@H]1CO,5,7,-1,0,-4,-1
SMILES,RAD52 inh,GSIS activator,E-selectin induc,RAD54 inh,MLL AF4-AF9 inh,rRNA inh HTS
O=C(C[C@H]1C[C@@H]2c3cc(NC(=O)c4ccc5c(c4)OCO5)ccc3O[C@@H]2[C@@H](CO)O1)NCC1CC1,-10,-4,-1,-8,-1,-4
c1ccc(Cc2cnc(N3CCN(Cc4cccc(-c5ccsc5)n4)CC3)nc2)cc1,-16,/,0,/,/,-36*
O=C(N[C@H]1CC[C@@H](CCn2cc(-c3cccnc3)nn2)O[C@H]1CO)c1ccccc1F,-1,4,-3,-8,5,1
CN1CCN(C(=O)C[C@H]2CC[C@@H]3[C@H](COC[C@@H](O)CN3C(=O)Nc3ccc(Cl)cc3)O2)CC1,5,-3,0,4,-2,-27*
O=C(C[C@@H]1CC[C@H]2[C@@H](COC[C@@H](O)CN2Cc2cccc(F)c2)O1)NCC1CCCCC1,13,-23,0,-3,0,0
CCC(=O)N1[C@H](C#N)[C@@H](c2ccccc2-c2ccccc2)[C@@H]1CO,-8,1,0,/,-2,4
O=C(C1=C(Nc2ccccc2)c2ccccc2S(=O)(=O)N1)c1ccccc1,-78,-14,/,/,10,-19*
CN(C)CCOCCOc1ccc(Cl)cc1C(C)(C)C,30,-12,0,/,0,-26
CCC(=O)C(C#N)(c1ccc(OC)c(OC)c1)C(C)C (stereo unspecified),/,82*,1,-7,/,/
COc1ccccc1C(=O)NC(=S)N1CCc2ccccc21,-16,5,10,/,7,-24*
Cc1ccccc1-c1ccc([C@@H]2[C@@H](CO)N3CCCCN(S(=O)(=O)Cc4ccccc4)C[C@H]23)cc1,63*,-5,1,3,6,-57
CN(C)CC#Cc1ccc([C@@H]2[C@H](CO)N3CCCCN(C(=O)Nc4cc(F)ccc4F)C[C@@H]23)cc1,51*,2,0,1,10,0
O=C(c1cc(COc2ccc(F)cc2F)on1)N1C[C@H]2CC[C@H]1C2,-4,-3,0,2,0,-6
CC(C)NC(=O)N(C)C[C@H]1OCCCC[C@H](C)Oc2ccc(NC(=O)Cc3ccccc3)cc2C(=O)N([C@@H](C)CO)C[C@@H]1C,4,-8,0,0,-2,-2
COc1ccc(OCC(=O)N/N=C2\CCCCc3ccccc32)cc1,-13,2,0,/,3,-29*
C[C@H]1C(C(=O)N(C)C2CCCCC2)=Cc2c(n(-c3ccc(F)cc3)c(=O)n2CCCOc2ccccc2)C=C1c1ccccc1,1,-16,0,/,84*,9

# Screening results: PubChem, Broad Institute
